Active and inactive are the calls of the source. The rule behind the calls is not given here.

Assay [1] deals with Geotrichum candidum. Kind of assay: Fungicidal activity against Geotrichum candidum CCM 245 at 0.2 mg/disk after 48 hrs by agar diffusion assay. Type of assay: functional. The gist of the method:
(§1)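 Fungi were grown 7 days at 28 °C on PDA, then suspended in 0.05% Tween 80 in sterile water to about 10^6 conidia/mL. 1 mL was mixed into 15 mL PDA. After setting, four 0.5 cm paper disks impregnated with test product were added. Controls were solvent-only disks and benomyl disks, dosed per fungus. The read-out was the no-growth inhibition zone (mm), as the mean ± SE of three independent experiments.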
Background: In agar diffusion tests the substance spreads into inoculated agar from a disc or well.

Assay [2] concerns Trichoderma viride. Kind of assay: Fungicidal activity against Trichoderma viride CECT 2423 at 20 ug/disk after 48 hrs by agar diffusion assay. As to conditions: CECT 2423, 48 h, read-out: IZ. Type of assay: functional. The gist of the method: (§2)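 Fungi were grown on PDA for 7 days at 28 °C and suspended in 0.05% Tween 80 to about 10^6 conidia/mL. 1 mL was mixed into 15 mL PDA. Four 0.5 cm paper disks carrying compound were placed on the set agar. Solvent-only disks served as negative control. The inhibition zone (mm) around each disk was measured. Values are the mean of three independent experiments.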

The subject of assay [3] is Aspergillus parasiticus. Kind of assay: Fungicidal activity against Aspergillus parasiticus CECT 2681 at 20 ug/disk after 48 hrs by agar diffusion assay. Type of assay: functional. As to conditions: CECT 2681, 48 h, read-out: IZ. A digest of the protocol: as §2
Assay [4] has as its system Phytophthora citrophthora. Briefly: Fungicidal activity against Phytophthora citrophthora CECT 2353 at 30 ug/disk after 48 hrs by agar diffusion assay. The class given is functional. As to conditions: CECT 2353, 48 h, read-out: IZ. The gist of the method:
as §2

The subject of assay [5] is Fusarium culmorum. Briefly: Fungicidal activity against Fusarium culmorum CCM 172 at 0.2 mg/disk after 48 hrs by agar diffusion assay. Type of assay: functional. The gist of the method:
as §1

Assay [6] concerns Pectobacterium carotovorum. Briefly: Bactericidal activity against Erwinia carotovora CECT 225 at 0.3 mg/disk after 24 hrs by agar diffusion assay. Type of assay: functional, organism-based. A digest of the protocol: (§3)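 Each bacterium, kept as 24-h cultures on solid-medium slants, was reactivated in Nutrient Broth for 24 h at 28 or 37 °C depending on species. 1 mL of this suspension was plated and overlaid with 15 mL Plate Count Agar. Once the agar solidified, five paper disks loaded with test product were applied. Plates were incubated 24 h in the dark at 28 or 37 °C by species.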

The subject of assay [7] is Escherichia coli. Kind of assay: Bactericidal activity against Escherichia coli CECT 405 at 0.3 mg/disk after 24 hrs by agar diffusion assay. Type of assay: functional, organism-based. A digest of the protocol:
as §3

Assay [8] has as its system Geotrichum candidum. Kind of assay: Fungicidal activity against Geotrichum candidum CCM 245 at 0.4 mg/disk after 48 hrs by agar diffusion assay. The class given is functional, organism-based. The gist of the method:
as §1

Assay [9] deals with Escherichia coli. Briefly: Bactericidal activity against Escherichia coli CECT 100 at 0.3 mg/disk after 24 hrs by agar diffusion assay. The class given is functional, organism-based. The gist of the method: as §3
The subject of a further assay is Salmonella typhi. Briefly: Bactericidal activity against Salmonella typhi CECT 409 at 0.3 mg/disk after 24 hrs by agar diffusion assay. The class given is functional, organism-based. As to conditions: Salmonella enterica subsp. enterica serovar Typhi. The gist of the method: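 Bacteria from 24-h slant cultures reactivated in Nutrient Broth for 24 h at 28 or 37 °C depending on strain. 1 mL of suspension was placed in a plate and overlaid with 15 mL Plate Count Agar. After solidification, five paper disks loaded with compound were applied. Plates were incubated 24 h in the dark at 28 or 37 °C depending on strain.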

Assay [10] relates to Aspergillus parasiticus. Kind of assay: Fungicidal activity against Aspergillus parasiticus CECT 2681 at 0.4 mg/disk after 48 hrs by agar diffusion assay. The class given is functional, organism-based. The gist of the method: as §1
The test system of the next assay is Bacillus cereus. Briefly: Bactericidal activity against Bacillus cereus CECT 148 at 0.3 mg/disk after 24 hrs by agar diffusion assay. Type of assay: functional, organism-based. The gist of the method:
as §3

A further assay deals with Enterococcus faecalis. Briefly: Bactericidal activity against Enterococcus faecalis CECT 481 at 0.3 mg/disk after 24 hrs by agar diffusion assay. Type of assay: functional, organism-based. The gist of the method: as §3
A further assay concerns Staphylococcus aureus. Kind of assay: Bactericidal activity against Staphylococcus aureus CECT 86 at 0.3 mg/disk after 24 hrs by agar diffusion assay. The class given is functional, organism-based. A digest of the protocol: as §3
Assay [11] concerns Fusarium culmorum. Briefly: Fungicidal activity against Fusarium culmorum CCM 172 at […] after 48 hrs by agar diffusion assay. The class given is functional, organism-based. As to conditions: 0.4 mg/disk. A digest of the protocol:
as §1

For assay [12], the system named is Trichoderma viride. Kind of assay: Fungicidal activity against Trichoderma viride CECT 2423 at 0.4 mg/disk after 48 hrs by agar diffusion assay. The class given is functional, organism-based. A digest of the protocol:
as §1

The test system of assay [13] is Phytophthora citrophthora. Briefly: Fungicidal activity against Phytophthora citrophthora CECT 2353 at 0.4 mg/disk after 48 hrs by agar diffusion assay. Type of assay: functional, organism-based. The gist of the method:
as §1

As to `CCCCNC(=O)n1c(NC(=O)OC)nc2ccccc21` [BENOMYL], the “inhibition zone (IZ)” value with Geotrichum candidum [1] amounted to 0 mm; in the assay with Fusarium culmorum [5], 27.66 mm. In addition, the zone of inhibition at 20 µg/disc in the assay with Trichoderma viride [2] and in the assay with Aspergillus parasiticus [3] was 29.3 mm throughout. Also, the zone of inhibition at 30 µg/disc in [4] amounted to 44.3 mm.

In the case of `COc1cc2c(cc1OC)C1CCC(=O)N1CC2` (configuration not stated), the outcome (in assay [6]; with Escherichia coli [7]; in the assay on Escherichia coli [9]; in the assay with Salmonella typhi; in the assay on Bacillus cereus; in the assay with Enterococcus faecalis) was Active. Besides, the result in the assay on Staphylococcus aureus was Active. Further, the result (in the assay with Geotrichum candidum [8]; with Aspergillus parasiticus [10]; with Fusarium culmorum [11]; in the assay with Trichoderma viride [12]; in assay [13]) was inactive.
